Laboratory results as given in PubChem BioAssay AID504513 (The Scripps Research Institute Molecular Screening Center, 2011).
The source made the active and inactive calls.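 The calls were made as follows: active = PAFAH2 inhibition at least 50% at 0.2 µM with under 50% on each related off-target enzyme; inactive = the rest, including PAFAH2 hits that also hit off-targets.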

How the values were obtained:
Assay in all cases: competitive ABPP of PAFAH2 versus anti-target hydrolases – cell lysate, fluorescence, gel-based ABPP, BW5147 T-cell proteome, powder samples, late-stage follow-up (AID 504513);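 also: 0% = DMSO-only band intensity and 100% = blank gel background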
LYPLA1 = settings: BW5147 mouse T-cell proteome, FP-Rh gel ABPP, stronger effect = higher value
Outline: (§1)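 Assay system: murine BW5147 T-cell soluble lysate, PAFAH2 and anti-target serine hydrolases / Quantity: 1 mg/mL soluble protein / Schedule: 30 min compound, 30 min probe at 25 °C / Also added: FP-Rh probe at 2 µM / Controls: DMSO high, gel background low / Signal: in-gel fluorescence of probe-labelled bands, integrated optical density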

ESD = settings: BW5147 mouse T-cell proteome, FP-Rh gel ABPP, stronger effect = higher value
Outline: as §1

APEH = settings: BW5147 mouse T-cell proteome, FP-Rh gel ABPP, stronger effect = higher value
Outline: as §1

[1] = biological target: Platelet-activating factor acetylhydrolase 2, cytoplasmic (Mus musculus) (UniProt Q8VDG7); settings: FP-Rh gel ABPP, stronger effect = higher value
Outline: as §1

ABHD11 = settings: BW5147 mouse T-cell proteome, FP-Rh gel ABPP, stronger effect = higher value
Outline: as §1

Platelet-activating factor acetylhydrolase 2, cytoplasmic (Mus musculus), sequence (Q8VDG7 whole entry, looked up): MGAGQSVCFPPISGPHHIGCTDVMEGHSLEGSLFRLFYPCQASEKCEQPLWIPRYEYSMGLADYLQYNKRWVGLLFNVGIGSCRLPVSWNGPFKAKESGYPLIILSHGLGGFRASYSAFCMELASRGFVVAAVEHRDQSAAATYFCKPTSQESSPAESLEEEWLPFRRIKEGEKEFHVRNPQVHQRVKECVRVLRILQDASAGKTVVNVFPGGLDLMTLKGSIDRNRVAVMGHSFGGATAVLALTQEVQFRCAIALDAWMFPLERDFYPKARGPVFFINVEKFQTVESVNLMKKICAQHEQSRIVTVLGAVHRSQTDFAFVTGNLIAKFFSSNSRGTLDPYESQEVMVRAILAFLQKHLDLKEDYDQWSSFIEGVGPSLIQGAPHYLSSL

| Structure (SMILES) | inhibition (LYPLA1; at 1 µM) | inhibition (LYPLA1; inhibition, at 0.02 µM) | inhibition (LYPLA1; inhibition, at 0.2 µM) | inhibition (ESD; at 1 µM) | inhibition (ESD; inhibition, at 0.02 µM) | inhibition (ESD; inhibition, at 0.2 µM) | inhibition (APEH; at 1 µM) | inhibition (APEH; inhibition, at 0.02 µM) | inhibition (APEH; inhibition, at 0.2 µM) | inhibition ([1]; PAFAH2, at 1 µM) | inhibition ([1]; PAFAH2, inhibition, at 0.02 µM) | inhibition ([1]; PAFAH2, inhibition, at 0.2 µM) | inhibition (ABHD11; at 1 µM) | inhibition (ABHD11; inhibition, at 0.02 µM) | inhibition (ABHD11; inhibition, at 0.2 µM) |
| --- | --- | --- | --- | --- | --- | --- | --- | --- | --- | --- | --- | --- | --- | --- | --- |
| O=C(N1CCOCC1)n1ccnn1 | 0% (inactive) | 0% | 0% | 0% (inactive) | 0% | 0% | 0% (inactive) | 0% | 0% | 100% (inactive) | 0% | 0% | 100% | 0% | 50% |
| O=C(N1CCOCC1)n1ncc(-c2ccc(OC(F)(F)F)cc2)n1 | 0% (inactive) | 0% | 0% | 0% (inactive) | 0% | 0% | 0% (inactive) | 0% | 0% | 50% | 0% | 50% | 100% | 25% | 100% |
| O=C(N1CCCC1)n1ncc(-c2ccc(Oc3ccccc3)cc2)n1 | 0% (inactive) | 0% | 0% | 0% (inactive) | 0% | 0% | 100% | 0% | 100% | 100% | 100% | 100% | 0% (inactive) | 0% | 0% |
| O=C(N1CCCC1)n1ccnn1 | 100% (inactive) | 0% | 0% | 0% (inactive) | 0% | 0% | 100% (inactive) | 0% | 0% | 100% (inactive) | 0% | 0% | 100% (inactive) | 0% | 0% |
| CN1CCN(C(=O)n2ccnn2)CC1 | 0% (inactive) | 0% | 0% | 0% (inactive) | 0% | 0% | 0% (inactive) | 0% | 0% | 0% (inactive) | 0% | 0% | 50% (inactive) | 0% | 0% |
| O=C(N1CCOCC1)n1ncc(-c2cc(F)cc(F)c2)n1 | 0% (inactive) | 0% | 0% | 50% (inactive) | 0% | 25% | 100% | 0% | 100% | 100% | 0% | 100% | 100% | 50% | 100% |
| O=C(N(c1ccccc1)c1ccccc1)n1ccnn1 | 0% (inactive) | 0% | 0% | 0% (inactive) | 0% | 0% | 0% (inactive) | 0% | 0% | 0% (inactive) | 0% | 0% | 100% | 0% | 50% |
| O=C(N1CCCC1)n1ncc(C(O)(c2ccccc2)c2ccccc2)n1 | 0% (inactive) | 0% | 0% | 0% (inactive) | 0% | 0% | 100% | 0% | 100% | 100% | 0% | 100% | 100% | 0% | 100% |
| O=C(N1CCCC1)n1ncc(-c2ccccc2)n1 | 0% (inactive) | 0% | 0% | 0% (inactive) | 0% | 0% | 100% | 0% | 100% | 100% | 75% | 100% | 100% | 0% | 100% |
| O=C(N1CCCC1)n1ncc(-c2ccc(OC(F)(F)F)cc2)n1 | 0% (inactive) | 0% | 0% | 0% (inactive) | 0% | 0% | 100% | 0% | 100% | 100% | 25% | 100% | 50% | 0% | 50% |
| O=C(N1CCCC1)n1ncc(-c2ccc(-c3ccccc3)cc2)n1 | 0% (inactive) | 0% | 0% | 0% (inactive) | 0% | 0% | 0% (inactive) | 0% | 0% | 100% | 100% | 100% | 0% (inactive) | 0% | 0% |
| O=C(N1CCOCC1)n1ncc(C(O)(c2ccccc2)c2ccccc2)n1 | 0% (inactive) | 0% | 0% | 0% (inactive) | 0% | 0% | 0% (inactive) | 0% | 0% | 50% | 0% | 50% | 100% | 25% | 100% |
| COc1ccc2cc(-c3cnn(C(=O)N4CCCC4)n3)ccc2c1 | 0% (inactive) | 0% | 0% | 0% (inactive) | 0% | 0% | 100% (inactive) | 0% | 25% | 100% | 0% | 100% | 0% (inactive) | 0% | 0% |
| CCN(CC)C(=O)n1ccnn1 | 0% (inactive) | 0% | 0% | 0% (inactive) | 0% | 0% | 0% (inactive) | 0% | 0% | 0% (inactive) | 0% | 0% | 0% (inactive) | 0% | 0% |
| O=C(n1ccnn1)n1c2ccccc2c2ccccc21 | 0% (inactive) | 0% | 0% | 0% (inactive) | 0% | 0% | 0% (inactive) | 0% | 0% | 0% (inactive) | 0% | 0% | 0% (inactive) | 0% | 0% |
| O=C(N1CCCCC1)n1ccnn1 | 0% (inactive) | 0% | 0% | 0% (inactive) | 0% | 0% | 0% (inactive) | 0% | 0% | 50% (inactive) | 0% | 0% | 50% (inactive) | 0% | 0% |
| C=CCN(CC=C)C(=O)n1ccnn1 | 0% (inactive) | 0% | 0% | 0% (inactive) | 0% | 0% | 0% (inactive) | 0% | 0% | 0% (inactive) | 0% | 0% | 100% (inactive) | 0% | 0% |
| O=C(N1CCOCC1)n1ncc(-c2ccccc2)n1 | 0% (inactive) | 0% | 0% | 0% (inactive) | 0% | 0% | 50% (inactive) | 0% | 25% | 75% | 25% | 50% | 100% | 50% | 100% |
| CN(C(=O)n1ccnn1)c1ccccc1 | 0% (inactive) | 0% | 0% | 0% (inactive) | 0% | 0% | 0% (inactive) | 0% | 0% | 0% (inactive) | 0% | 0% | 100% (inactive) | 0% | 0% |
